Laboratory results published in ChEMBL document CHEMBL5661976 (Cancer Res, 2007).
Activity calls are given as the source filed them. The calls are words filed in the database; no cut-off is given here.

Assays:
[1] = molecular target: Protein kinase C alpha type (Homo sapiens, UniProt P17252); assay: Inhibition of recombinant PKCa (unknown origin)
[2] = Inhibition of recombinant PKB delta ph mutant (unknown origin); parameters: species or system Homo sapiens
PC-9 = assay: cells; format: functional, cell-based; settings: Homo sapiens, PC-9, 72 h
BaF3 [3] = assay: cells; format: functional, cell-based; settings: Mus musculus, BaF3, 72 h
cells = format: functional, cell-based; settings: Homo sapiens, NCI-H1781, 72 h
NIH3T3 [4] = settings: Mus musculus, dose 1-10000 nmol/L, time 6.25 hrs
HCC827 [5] = assay: cells; format: functional, cell-based; settings: Homo sapiens, HCC827, 72 h
Casein kinase I = assay: Inhibition of recombinant CK1 (unknown origin); format: protein assay, Homo sapiens
[6] = molecular target: Glycogen synthase kinase-3 beta (Homo sapiens, UniProt P49841); assay: Inhibition of recombinant GSK3b (unknown origin)
BaF3 [7] = assay: cells; format: functional, cell-based; settings: Mus musculus, BaF3, 72 h; remark: listed apart in the source
[8] = Inhibition of recombinant Bir Kinase (unknown origin); parameters: species or system Homo sapiens
NCI-H3255 [9] = assay: cells; format: functional, cell-based; settings: Homo sapiens, NCI-H3255, 72 h
[10] = molecular target: Insulin-like growth factor 1 receptor (Homo sapiens, UniProt P08069); assay: Inhibition of recombinant IGF1R (unknown origin)
BaF3 [11] = assay: cells; format: functional, cell-based; settings: Mus musculus, BaF3, 72 h; remark: listed apart in the source
NCI-H3255GR = assay: Induction of apoptosis in human NCI-H3255GR cells assessed as increase in cleavage of PARP at 1 micromol/L incubated for 72 hrs by Western blotting analysis; format: functional, cell-based; settings: dose 1.0 µmol/L
[12] = molecular target: Cyclin-dependent kinase 4/cyclin D (Homo sapiens, UniProt P11802); assay: Inhibition of recombinant CDK4/Cyclin D (unknown origin); format: protein-complex assay
[13] = molecular target: Mitogen-activated protein kinase 11 (Homo sapiens, UniProt Q15759); assay: Inhibition of recombinant SAPK2b/p38beta2 (unknown origin)
[14] = molecular target: Rho-associated protein kinase 2 (Homo sapiens, UniProt O75116); assay: Inhibition of recombinant ROCK-II (unknown origin)
[15] = molecular target: Tyrosine-protein kinase CSK (Homo sapiens, UniProt P41240); assay: Inhibition of recombinant CSK (unknown origin)
[16] = molecular target: Serine/threonine-protein kinase Chk1 (Homo sapiens, UniProt O14757); assay: Inhibition of recombinant CHK1 (unknown origin)
NCI-H3255 [17] = assay: cells; format: functional, cell-based; settings: Homo sapiens, NCI-H3255, 72 h; remark: listed apart in the source
[18] = molecular target: Dual specificity mitogen-activated protein kinase kinase 1 (Homo sapiens, UniProt Q02750); assay: Inhibition of recombinant MEK1 (unknown origin)
HCC827 [19] = assay: cells; format: functional, cell-based; settings: Homo sapiens, HCC827, 72 h; remark: listed apart in the source
[20] = Inhibition of recombinant p70S6K (unknown origin); parameters: species or system Homo sapiens
[21] = molecular target: Mitogen-activated protein kinase 8 (Homo sapiens, UniProt P45983); assay: Inhibition of recombinant SAPK1c (unknown origin)
BaF3 [22] = assay: cells; format: functional, cell-based; settings: Mus musculus, BaF3, 72 h; remark: listed apart in the source
[23] = molecular target: Tyrosine-protein kinase Fes/Fps (Homo sapiens, UniProt P07332); assay: Inhibition of recombinant FES (unknown origin)
HCC827 [24] = assay: cells; format: functional, cell-based; settings: Homo sapiens, HCC827, 72 h; remark: listed apart in the source
NCI-H3255 [25] = assay: cells; format: functional, cell-based; settings: Homo sapiens, NCI-H3255, 72 h; remark: listed apart in the source
Casein kinase 2 = Casein kinase 2 (Homo sapiens, UniProt P67870+P68400+P19784+Q8NEV1); assay: Inhibition of recombinant CK2 (unknown origin); format: protein assay
NIH3T3 [26] = settings: Mus musculus, dose 1-10000 nmol/L, time 6.25 hrs; remark: listed apart in the source
NIH3T3 [27] = assay: Inhibition of ERBB2 Ins774YVMA mutant (unknown origin) expressed in mouse NIH3T3 cells assessed as inhibition of ERBB2 phosphorylation at 100 to 10000 nmol/L incubated for 6 hrs by Western blotting analysis; format: cell-based; settings: dose 100-10000 nmol/L
HCC827 [28] = assay: cells; format: functional, cell-based; settings: Homo sapiens, HCC827, 72 h; remark: listed apart in the source
[29] = molecular target: Serine/threonine-protein kinase Nek2 (Homo sapiens, UniProt P51955); assay: Inhibition of recombinant NEK2a (unknown origin)
BaF3 [30] = assay: cells; format: functional, cell-based; settings: Mus musculus, BaF3, 72 h; remark: listed apart in the source
BaF3 [31] = assay: cells; format: functional, cell-based; settings: Mus musculus, BaF3, 72 h; remark: listed apart in the source
HCC827 [32] = assay: Antitumor activity against human HCC827 cells expressing GFP xenografted in nude mouse assessed as inhibition of tumor growth at 10 mg/kg/day, po and measured thrice weekly; format: functional, organism-based
Method in brief: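 Nu/nu mice under 2% isoflurane/oxygen inoculated s.c. in lower-right flank with 5 × 10^6 HCC827-GFP or HCC827-Del/T790M cells in 0.2 mL PBS; randomized at mean tumor 400 to 500 mm3. Daily oral gavage 10 mg/kg/d; caliper volume = length × width² × 0.52; body weight monitored daily; ended when control tumors reached 2000 mm3.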

Wee1-like protein kinase = Wee1-like protein kinase (Homo sapiens, UniProt P30291); assay: Inhibition of recombinant Wee1 (unknown origin)
[33] = molecular target: Ribosomal protein S6 kinase alpha-5 (Homo sapiens, UniProt O75582); assay: Inhibition of recombinant MSK1 (unknown origin)
[34] = Inhibition of recombinant CDK2/Cyclin A (unknown origin); parameters: species or system Homo sapiens

Chain of Glycogen synthase kinase-3 beta (P49841 whole entry): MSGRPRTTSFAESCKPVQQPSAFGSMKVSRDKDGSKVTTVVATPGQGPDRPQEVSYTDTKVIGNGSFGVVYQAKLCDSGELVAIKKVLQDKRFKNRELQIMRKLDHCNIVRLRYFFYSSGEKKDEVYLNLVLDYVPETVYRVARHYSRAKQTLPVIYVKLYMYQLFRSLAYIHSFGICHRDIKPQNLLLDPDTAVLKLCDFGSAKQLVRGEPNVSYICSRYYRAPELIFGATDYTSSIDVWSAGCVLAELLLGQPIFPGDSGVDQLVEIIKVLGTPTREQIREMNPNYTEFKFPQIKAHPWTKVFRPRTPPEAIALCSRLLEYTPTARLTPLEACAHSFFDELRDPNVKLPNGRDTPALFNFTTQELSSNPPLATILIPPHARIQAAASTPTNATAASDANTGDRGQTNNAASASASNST
Chain of Tyrosine-protein kinase Fes/Fps (P07332 whole entry): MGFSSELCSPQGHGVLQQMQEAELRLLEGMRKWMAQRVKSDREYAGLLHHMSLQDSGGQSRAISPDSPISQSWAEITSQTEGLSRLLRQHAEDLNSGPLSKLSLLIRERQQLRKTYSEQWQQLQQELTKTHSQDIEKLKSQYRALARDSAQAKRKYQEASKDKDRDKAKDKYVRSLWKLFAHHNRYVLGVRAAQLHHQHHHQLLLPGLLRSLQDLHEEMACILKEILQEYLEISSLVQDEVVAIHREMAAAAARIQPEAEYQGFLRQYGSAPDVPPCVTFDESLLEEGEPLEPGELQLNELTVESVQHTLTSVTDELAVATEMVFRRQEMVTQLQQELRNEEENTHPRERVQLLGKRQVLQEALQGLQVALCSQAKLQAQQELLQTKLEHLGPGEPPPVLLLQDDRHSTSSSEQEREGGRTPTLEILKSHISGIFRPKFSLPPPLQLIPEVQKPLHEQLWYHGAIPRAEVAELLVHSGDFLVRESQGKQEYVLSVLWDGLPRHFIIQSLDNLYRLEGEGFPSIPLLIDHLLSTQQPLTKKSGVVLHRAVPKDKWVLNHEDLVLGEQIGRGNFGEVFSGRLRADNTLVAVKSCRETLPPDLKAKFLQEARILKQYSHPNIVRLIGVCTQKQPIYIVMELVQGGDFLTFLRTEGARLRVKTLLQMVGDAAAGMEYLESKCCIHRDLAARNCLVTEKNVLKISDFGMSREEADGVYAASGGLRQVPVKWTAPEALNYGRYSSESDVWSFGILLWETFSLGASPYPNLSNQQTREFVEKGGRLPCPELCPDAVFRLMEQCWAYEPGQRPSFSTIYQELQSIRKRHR
Chain of Mitogen-activated protein kinase 11 (Q15759 whole entry): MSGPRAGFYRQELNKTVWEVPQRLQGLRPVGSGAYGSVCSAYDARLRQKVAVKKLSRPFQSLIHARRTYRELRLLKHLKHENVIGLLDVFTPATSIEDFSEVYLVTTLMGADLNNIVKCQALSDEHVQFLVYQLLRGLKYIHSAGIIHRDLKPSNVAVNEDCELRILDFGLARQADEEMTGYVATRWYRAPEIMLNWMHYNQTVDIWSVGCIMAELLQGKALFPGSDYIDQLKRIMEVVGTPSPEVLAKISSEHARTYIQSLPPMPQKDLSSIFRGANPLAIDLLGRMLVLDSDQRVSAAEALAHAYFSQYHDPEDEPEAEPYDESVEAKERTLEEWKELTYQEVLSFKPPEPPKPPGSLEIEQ
Chain of Tyrosine-protein kinase CSK (P41240 whole entry): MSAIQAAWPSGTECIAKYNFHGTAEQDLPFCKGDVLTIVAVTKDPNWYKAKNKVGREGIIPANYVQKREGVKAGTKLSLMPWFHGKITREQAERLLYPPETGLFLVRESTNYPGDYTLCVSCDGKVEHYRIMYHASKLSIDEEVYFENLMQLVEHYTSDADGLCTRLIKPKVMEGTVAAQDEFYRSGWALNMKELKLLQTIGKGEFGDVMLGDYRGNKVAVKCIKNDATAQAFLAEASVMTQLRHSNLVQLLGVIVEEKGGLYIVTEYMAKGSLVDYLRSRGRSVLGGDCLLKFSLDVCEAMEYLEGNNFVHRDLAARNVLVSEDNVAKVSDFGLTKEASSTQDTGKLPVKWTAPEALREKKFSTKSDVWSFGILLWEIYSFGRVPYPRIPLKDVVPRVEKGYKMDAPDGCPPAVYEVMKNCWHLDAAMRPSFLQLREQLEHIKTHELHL
Chain of Mitogen-activated protein kinase 8 (P45983 whole entry): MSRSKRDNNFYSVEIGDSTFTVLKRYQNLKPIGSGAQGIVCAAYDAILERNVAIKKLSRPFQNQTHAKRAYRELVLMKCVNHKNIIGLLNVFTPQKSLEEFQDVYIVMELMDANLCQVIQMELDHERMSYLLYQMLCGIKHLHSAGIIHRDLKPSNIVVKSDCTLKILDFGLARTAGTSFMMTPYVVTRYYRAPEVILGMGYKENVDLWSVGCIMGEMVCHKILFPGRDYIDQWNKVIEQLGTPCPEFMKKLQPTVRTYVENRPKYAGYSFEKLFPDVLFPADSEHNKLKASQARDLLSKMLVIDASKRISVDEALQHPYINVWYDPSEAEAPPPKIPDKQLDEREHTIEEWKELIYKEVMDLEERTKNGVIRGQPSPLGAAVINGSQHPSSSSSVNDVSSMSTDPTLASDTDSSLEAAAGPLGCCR
Chain of Wee1-like protein kinase (P30291 whole entry): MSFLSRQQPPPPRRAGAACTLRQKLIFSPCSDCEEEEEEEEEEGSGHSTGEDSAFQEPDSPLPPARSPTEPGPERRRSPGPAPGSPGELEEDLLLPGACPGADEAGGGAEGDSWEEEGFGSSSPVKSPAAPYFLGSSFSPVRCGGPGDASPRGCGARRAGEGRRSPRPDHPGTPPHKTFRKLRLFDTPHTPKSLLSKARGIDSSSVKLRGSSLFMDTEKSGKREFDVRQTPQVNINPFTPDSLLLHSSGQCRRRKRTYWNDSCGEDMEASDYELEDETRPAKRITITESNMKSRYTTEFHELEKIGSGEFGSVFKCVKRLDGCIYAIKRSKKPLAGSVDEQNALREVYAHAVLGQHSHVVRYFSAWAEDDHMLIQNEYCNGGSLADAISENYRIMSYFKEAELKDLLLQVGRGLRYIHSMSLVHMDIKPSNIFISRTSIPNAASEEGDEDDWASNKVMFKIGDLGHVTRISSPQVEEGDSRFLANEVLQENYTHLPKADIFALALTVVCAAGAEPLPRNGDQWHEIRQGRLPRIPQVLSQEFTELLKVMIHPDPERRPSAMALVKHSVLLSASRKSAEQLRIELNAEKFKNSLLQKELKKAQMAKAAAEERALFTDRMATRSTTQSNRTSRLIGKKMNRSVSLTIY
Chain of Serine/threonine-protein kinase Chk1 (O14757 whole entry): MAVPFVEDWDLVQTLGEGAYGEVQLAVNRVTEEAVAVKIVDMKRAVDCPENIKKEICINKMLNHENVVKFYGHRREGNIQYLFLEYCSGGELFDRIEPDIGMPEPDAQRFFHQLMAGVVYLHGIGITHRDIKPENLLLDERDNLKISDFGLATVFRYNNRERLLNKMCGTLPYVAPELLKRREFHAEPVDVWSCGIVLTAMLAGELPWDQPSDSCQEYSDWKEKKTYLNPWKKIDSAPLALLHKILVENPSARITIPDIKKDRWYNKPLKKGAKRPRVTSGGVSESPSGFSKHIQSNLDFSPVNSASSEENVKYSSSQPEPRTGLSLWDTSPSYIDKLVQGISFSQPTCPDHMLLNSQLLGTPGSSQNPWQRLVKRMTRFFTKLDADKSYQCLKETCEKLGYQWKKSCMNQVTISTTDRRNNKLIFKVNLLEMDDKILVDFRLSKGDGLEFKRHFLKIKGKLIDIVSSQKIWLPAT
Chain of Dual specificity mitogen-activated protein kinase kinase 1 (Q02750 whole entry): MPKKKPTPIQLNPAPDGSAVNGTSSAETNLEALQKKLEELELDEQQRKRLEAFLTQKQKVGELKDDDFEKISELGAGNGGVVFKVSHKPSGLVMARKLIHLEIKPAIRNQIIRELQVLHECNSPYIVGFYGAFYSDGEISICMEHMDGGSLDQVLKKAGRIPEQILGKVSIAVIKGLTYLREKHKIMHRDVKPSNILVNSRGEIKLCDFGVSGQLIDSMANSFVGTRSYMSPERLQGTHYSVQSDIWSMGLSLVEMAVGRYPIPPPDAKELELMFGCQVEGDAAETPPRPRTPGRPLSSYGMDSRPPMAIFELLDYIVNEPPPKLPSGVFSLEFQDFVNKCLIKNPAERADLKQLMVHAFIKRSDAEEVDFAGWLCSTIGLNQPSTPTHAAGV

COc1cc2ncnc(Nc3ccc(F)c(Cl)c3)c2cc1NC(=O)/C=C/CN1CCCCC1 [DACOMITINIB ANHYDROUS]
IC50 [1]: > 10000 nM
IC50 [2]: > 10000 nM
IC50 (PC-9): 2 nM
IC50 (BaF3 [3]): 230 nM
IC50 (cells): 275 nM
inhibition (NIH3T3 [4]): Active
IC50 (HCC827 [5]): 2 nM
IC50 (Casein kinase I): > 10000 nM
IC50 [6]: > 10000 nM
IC50 (BaF3 [7]): 1.4 nM
IC50 [8]: > 40000 nM
IC50 (NCI-H3255 [9]): 1620 nM
IC50 [10]: > 40000 nM
IC50 (BaF3 [11]): 1.9 nM
Activity (NCI-H3255GR): Active
IC50 [12]: > 40000 nM
IC50 [13]: > 10000 nM
IC50 [14]: > 10000 nM
IC50 [15]: > 10000 nM
IC50 [16]: > 10000 nM
IC50 (NCI-H3255 [17]): 137 nM
IC50 [18]: > 40000 nM
IC50 (HCC827 [19]): 2 nM
IC50 [20]: > 10000 nM
IC50 [21]: > 10000 nM
IC50 (BaF3 [22]): 1.6 nM
IC50 [23]: > 40000 nM
IC50 (HCC827 [24]): 83 nM
IC50 (NCI-H3255 [25]): 1570 nM
IC50 (Casein kinase 2): > 10000 nM
inhibition (NIH3T3 [26]): Active
inhibition (NIH3T3 [27]): Active
IC50 (HCC827 [28]): 3 nM
IC50 [29]: > 10000 nM
IC50 (BaF3 [30]): 330 nM
IC50 (BaF3 [31]): 160 nM
Activity (HCC827 [32]): Active
IC50 (Wee1-like protein kinase): > 10000 nM
IC50 [33]: > 10000 nM
IC50 [34]: > 40000 nM
